Experimental data: ChEMBL document CHEMBL4811218, “Discovery and optimization of withangulatin A derivatives as novel glutaminase 1 inhibitors for the treatment of triple-negative breast cancer” (Eur J Med Chem, 2021)
Activity calls are given as the source filed them. No cut-off for these calls is given here.

How the values were obtained:
MDA-MB-231 [1] = experiment: Antiproliferative activity against human MDA-MB-231 cells after 24 hrs by MTT assay relative to control; assay type: functional
How it was run: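 MDA-MB-231 cells kept in DMEM with 10% FBS at 37°C, 5% CO2. Seeded at 5×10^3 cells/well and left 24 h, then exposed to compounds at 0.078-10 µM for 24 h. 0.1% DMSO served as the vehicle control. MTT added for 4 h, formazan dissolved in DMSO, absorbance read at 570 nm. IC50 derived. Each run in triplicate, repeated at least three times.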

[2] = molecular target: T1, Glutaminase kidney isoform, mitochondrial (Homo sapiens, UniProt O94925); experiment: Inhibition of human GLS1
T1 sequence (O94925 whole entry): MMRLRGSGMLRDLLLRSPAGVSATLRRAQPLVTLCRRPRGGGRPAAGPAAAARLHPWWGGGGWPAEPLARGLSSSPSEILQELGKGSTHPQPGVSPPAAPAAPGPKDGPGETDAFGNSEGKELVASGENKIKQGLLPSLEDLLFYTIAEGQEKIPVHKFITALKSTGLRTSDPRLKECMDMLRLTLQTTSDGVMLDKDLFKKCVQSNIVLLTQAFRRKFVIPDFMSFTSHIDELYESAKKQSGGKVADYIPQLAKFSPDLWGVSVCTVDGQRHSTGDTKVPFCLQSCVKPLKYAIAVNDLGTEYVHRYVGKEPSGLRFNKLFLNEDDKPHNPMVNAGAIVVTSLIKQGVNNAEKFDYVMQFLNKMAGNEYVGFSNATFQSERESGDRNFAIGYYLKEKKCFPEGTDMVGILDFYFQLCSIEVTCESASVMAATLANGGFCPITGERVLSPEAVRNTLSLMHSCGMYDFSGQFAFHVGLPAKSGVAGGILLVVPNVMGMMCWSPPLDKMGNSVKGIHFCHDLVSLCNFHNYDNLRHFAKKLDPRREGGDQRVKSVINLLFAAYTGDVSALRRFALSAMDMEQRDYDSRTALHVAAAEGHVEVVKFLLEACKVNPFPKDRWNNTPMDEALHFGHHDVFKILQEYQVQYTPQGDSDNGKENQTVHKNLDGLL
How it was run: (§1)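 Human GLS1 hydrolase activity measured with a commercial GLS1 inhibitor screening kit, following the manufacturer's protocol. Single-point screening was run at 10 μM.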

MDA-MB-231 [3] = experiment: Inhibition of colony formation in human MDA-MB-231 cells at 160 to 640 nM treated for 24 hrs and incubated for 2 weeks by crystal violet staining based assay; assay type: functional, cell-based; conditions: dose 160-640 nM
How it was run: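 MDA-MB-231 cells seeded at 1000 per well and left 24 h. Treated with DMSO vehicle or compound for 24 h, then grown two weeks with medium changed twice weekly. Colonies fixed in 4% paraformaldehyde and stained with 0.05% crystal violet. Result expressed as % of vehicle. n = 4.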

MDA-MB-231 [4] = experiment: Induction of apoptosis in human MDA-MB-231 cells assessed as viable cells at 160 nM incubated for 12 hrs by annexin V-FITC/PI based flow cytometric analysis (reference value: 98.1%); assay type: functional; conditions: read-out: Activity
How it was run: (§2)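 Cells exposed to compound or 0.1% DMSO for 12 h at 37°C, then resuspended in PBS at 1×10^5 cells/mL. Stained with annexin V-FITC and PI for 20 min at room temperature in the dark, then analysed by flow cytometry. Quadrant percentages reported: lower right early apoptotic, upper right late apoptotic. n = 4, mean ± SD.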

MDA-MB-231 [5] = experiment: Induction of apoptosis in human MDA-MB-231 cells assessed as late apoptotic cells at 160 nM incubated for 12 hrs by annexin V-FITC/PI based flow cytometric analysis (reference value: 0.7%); assay type: functional; how it was run: as §2
MDA-MB-231 [6] = experiment: Induction of apoptosis in human MDA-MB-231 cells assessed as viable cells at 320 nM incubated for 12 hrs by annexin V-FITC/PI based flow cytometric analysis (reference value: 98.1%); assay type: functional; conditions: read-out: Activity; how it was run: as §2
MDA-MB-231 [7] = experiment: Induction of apoptosis in human MDA-MB-231 cells assessed as late apoptotic cells at 320 nM incubated for 12 hrs by annexin V-FITC/PI based flow cytometric analysis (reference value: 0.7%); assay type: functional; how it was run: as §2
MDA-MB-231 [8] = experiment: Induction of apoptosis in human MDA-MB-231 cells assessed as necrotic cells at 320 nM incubated for 12 hrs by annexin V-FITC/PI based flow cytometric analysis (reference value: 0.1%); assay type: functional; how it was run: as §2
MDA-MB-231 [9] = experiment: Induction of apoptosis in human MDA-MB-231 cells assessed as viable cells at 640 nM incubated for 12 hrs by annexin V-FITC/PI based flow cytometric analysis (reference value: 98.1%); assay type: functional; conditions: read-out: Activity; how it was run: as §2
MDA-MB-231 [10] = experiment: Induction of apoptosis in human MDA-MB-231 cells assessed as early apoptotic cells at 640 nM incubated for 12 hrs by annexin V-FITC/PI based flow cytometric analysis (reference value: 1.2%); assay type: functional; how it was run: as §2
MDA-MB-231 [11] = experiment: Induction of apoptosis in human MDA-MB-231 cells assessed as necrotic cells at 640 nM incubated for 12 hrs by annexin V-FITC/PI based flow cytometric analysis (reference value: 0.1%); assay type: functional; how it was run: as §2
MDA-MB-231 [12] = experiment: Induction of apoptosis in human MDA-MB-231 cells assessed as increase in cleaved caspase-3 expression after 12 hrs by Western blotting analysis; assay type: functional, cell-based; conditions: dose 160-640 nM
How it was run: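 MDA-MB-231 cells exposed to graded concentrations or 0.1% DMSO; the methods state 24 h, the legend 12 h. Lysed in RIPA, 80 µg protein per lane on SDS-PAGE and transferred to PVDF. Probed overnight at 4°C for caspase-3, cleaved caspase-3, caspase-9 and cleaved caspase-9, with GAPDH as loading control. HRP secondaries, ECL detection, densitometry. n = 4.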

MDA-MB-231 [13] = experiment: Antitumor activity against human MDA-MB-231 cells xenografted in BALB/c nude mouse assessed as tumor growth inhibition at 25 to 50 mg/kg, ip administered every 3 days for 4 weeks; assay type: functional, organism-based; conditions: dose 25-50 mg/kg
How it was run: (§3)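 Nude mice given 3×10^6 MDA-MB-231 cells in 200 µL PBS, injected subcutaneously into the right flank. Once tumors reached about 100 mm³, mice were randomized into four groups. Dosing was 25 or 50 mg/kg i.p. every three days for four weeks. Tumor volume, tumor weight and body weight were followed. n = 6, mean ± SD.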

[14] = Toxicity in BALB/c nude mouse xenografted with human MDA-MB-231 cells assessed as effect on body weight at 25 to 50 mg/kg, ip administered every 3 days for 4 weeks; assay type: organism-based; conditions: in vivo, 672 h, dose 25-50 mg/kg; how it was run: as §3
[15] = Toxicity in BALB/c nude mouse xenografted with human MDA-MB-231 cells assessed as spleen tissue damage at 25 to 50 mg/kg, ip administered every 3 days for 4 weeks; assay type: organism-based; conditions: in vivo, 672 h, dose 25-50 mg/kg
How it was run: (§4)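 Xenograft-bearing nude mice (MDA-MB-231, s.c. right flank, treated from about 100 mm³) received 25 or 50 mg/kg i.p. every three days for four weeks. At the end mice were euthanized, and visceral organs were fixed in 4% paraformaldehyde for histopathology.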

[16] = Toxicity in BALB/c nude mouse xenografted with human MDA-MB-231 cells assessed as kidney tissue damage at 25 to 50 mg/kg, ip administered every 3 days for 4 weeks; assay type: organism-based; conditions: in vivo, 672 h, dose 25-50 mg/kg; how it was run: as §4
[17] = molecular target: T2, Glutaminase kidney isoform, mitochondrial (Homo sapiens) (UniProt O94925); experiment: Potency index, ratio of WA IC50 to compound IC50 for inhibition of human GLS1; how it was run: as §1
T2 sequence (whole entry): T1 sequence (O94925 whole entry)

For `CC(=O)O[C@H]1C=C([C@H](C)[C@H]2CC(C)=C(C)C(=O)O2)[C@@]2(C)CC[C@H]3[C@@H](C[C@H]4O[C@]45[C@@H](OC(=O)CCCC(=O)Nc4ccc(N6CCOCC6)c(F)c4)C=CC(=O)[C@]35C)[C@@]12O`, the “inhibition (INH)” value (MDA-MB-231 [1]) was 95.2%, the IC50 [2] was 1080 nM and the inhibition (MDA-MB-231 [3]) was “Active”. It also gave a viability at 0.16 µM (MDA-MB-231 [4]) of 96.3%, an Activity (MDA-MB-231 [5]) of 1% and a viability at 0.32 µM (MDA-MB-231 [6]) of 80.3%. For the same compound, the Activity (MDA-MB-231 [7]) was 2.9%, the Activity (MDA-MB-231 [8]) was 0.1% and the viability at 0.64 µM (MDA-MB-231 [9]) was 59.7%. The Activity (MDA-MB-231 [10]) was 28.5%, the Activity (MDA-MB-231 [11]) was 0.1% and the Activity (MDA-MB-231 [12]) was “Dose-Dependent Effect”. For the same compound, the Activity (MDA-MB-231 [13]) was “Active”, the Activity [14] was “Non-Toxic” and the Activity [15] was “Non-Toxic”. The Activity [16] was “Non-Toxic” and the Ratio IC50 [17] was 20.
